How the values were obtained:
Format in all cases: tissue-based
Details in all cases: Trachea
Cavia porcellus [1] = species on record: Cavia porcellus; experiment: Antagonist activity at beta adrenergic receptor in guinea pig tracheal strips assessed as inhibition of 10^-5 M isoproterenol-induced tracheal relaxation incubated 1 hr prior to testing
Procedure, shortened: (§1)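 Guinea pig tracheal strips in 10-mL baths, precontracted with carbachol 10^-7 M. Two cumulative isoproterenol dose-response curves per strip: control, then a 1 h wash, then antagonist added 1 h before the second curve. Dose ratio is the antilog of the difference in −log molar isoproterenol ED50. Apparent K_B = [antagonist]/(dose ratio − 1), using three antagonist concentrations (Furchgott).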

Cavia porcellus [2] = species on record: Cavia porcellus; experiment: Antagonist activity at beta adrenergic receptor in guinea pig tracheal strips assessed as inhibition of 10^-7 M isoproterenol-induced tracheal relaxation incubated 1 hr prior to testing; procedure, shortened: as §1
Cavia porcellus [3] = species on record: Cavia porcellus; experiment: Antagonist activity at beta adrenergic receptor in guinea pig tracheal strips assessed as inhibition of isoproterenol-induced tracheal relaxation incubated 1 hr prior to testing; procedure, shortened: as §1
Cavia porcellus [4] = species on record: Cavia porcellus; experiment: Antagonist activity at beta adrenergic receptor in guinea pig tracheal strips assessed as inhibition of 10^-6 M isoproterenol-induced tracheal relaxation incubated 1 hr prior to testing; procedure, shortened: as §1

| Structure (SMILES) | Kb (Cavia porcellus [1]) | Kb (Cavia porcellus [2]) | inhibition (Cavia porcellus [3]) | Kb (Cavia porcellus [4]) |
| --- | --- | --- | --- | --- |
| C=CCOc1ccc(O)cc1OCC(O)CNC(C)C (stereo unspecified) | 101 nM | 34.8 nM | Dose-dependent effect | 37.9 nM |
| C=CCOc1cc(O)ccc1OCC(O)CNC(C)C (stereo unspecified) | 122 nM | 26.5 nM | Dose-dependent effect | 45.5 nM |
| C=CCOc1ccccc1OCC(O)CNC(C)C (stereo unspecified) |  | 2.61 nM | Dose-dependent effect | 5.81 nM |

Reference: ChEMBL document CHEMBL3244026, “Synthesis of 4'- and 5'-hydroxyoxprenolol:pharmacologically active ring-hydroxylated metabolites of oxprenolol” (J Med Chem, 1979)
